# Legend:
# Format in all cases: functional
# L1210 = assay: Growth inhibition of cultured L1210 mouse leukemia cells was determined; details: read-out: ID50 (the source's name)
# Procedure, shortened: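 L1210 mouse leukemia cells in suspension in Eagle's MEM with 15% whole (non-dialyzed, non-heat-inactivated) fetal calf serum, antibiotics and 0.05 mM 2-mercaptoethanol, 37 °C, 5% CO2. Drugs in pH 7.4 phosphate buffer or Me2SO, generally 10^-7 to 10^-3 M. Coulter cell counts at 48 h; ID50 relative to untreated controls from dose–response curves, triplicate.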
# Mus musculus [1] = assay: Antitumor activity against L1210 leukemia in mice (Average weight per mouse on day 1.) at the dose of 160 mg/kg
# Procedure, shortened: (§1)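 Male B6D2F1J mice (5–9 per group) received 10^5 L1210 cells i.p. on day 0 and drug from day 1, given qd×5 or q4d(2,6). Vehicles were sterile water, 0.05 M potassium phosphate pH 7.4, or 0.4% Tween 80/0.5% CMC/0.9% benzyl alcohol/0.9% saline. Read-out is average body weight per mouse (g) on day 1.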
# Mus musculus [2] = assay: Antitumor activity against L1210 leukemia in mice (Average weight per mouse on day 1.) at the dose of 320 mg/kg; procedure, shortened: as §1
# Mus musculus [3] = assay: Antitumor activity against L1210 leukemia in mice (Average weight per mouse on day 1.) at the dose of 640 mg/kg; procedure, shortened: as §1
# Mus musculus [4] = assay: Antitumor activity against L1210 leukemia in mice (Average weight per mouse on day 1.) at the dose of 80 mg/kg; procedure, shortened: as §1
# Mus musculus [5] = assay: Antitumor activity against L1210/ara-C leukemia in mice (Average weight per mouse on day 1.) at the dose of 160 mg/kg
# Procedure, shortened: (§2)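 Male B6D2F1J mice, groups of 5–9, inoculated ip with 10^5 L1210/ara-C cells on day 0. Dosing began day 1 on a qd×5 or q4d(2,6) schedule. Ara-C was given in sterile water, the n-butyl phosphate ester in 0.05 M pH 7.4 potassium phosphate buffer, and others as suspensions in 0.4% Tween 80/0.5% CMC/0.9% benzyl alcohol/0.9% saline. Mice were weighed on days 1 and 7; 7-day change given in g and %.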
# Mus musculus [6] = assay: Antitumor activity against L1210/ara-C leukemia in mice (Average weight per mouse on day 1.) at the dose of 640 mg/kg; procedure, shortened: as §2
# Mus musculus [7] = assay: Antitumor activity against L1210/ara-C leukemia in mice (Average weight per mouse on day 1.) at the dose of 80 mg/kg; procedure, shortened: as §2
# Mus musculus [8] = assay: Antitumor activity against L1210 leukemia in mice (Percent increase in life span.) at the dose of 160 mg/kg
# Procedure, shortened: (§3)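 Male B6D2F1J mice, groups of 5–9, inoculated ip with 10^5 L1210 cells on day 0. Dosing starts day 1 on a qd×5 or q4d(2,6) schedule. Vehicles are sterile water, pH 7.4 0.05 M potassium phosphate buffer, or 0.4% Tween 80/0.5% CMC/0.9% benzyl alcohol/0.9% saline. %ILS = (T/C − 1)×100 from median survival. Weights taken days 1 and 7.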
# Mus musculus [9] = assay: Antitumor activity against L1210 leukemia in mice (Percent increase in life span.) at the dose of 320 mg/kg; procedure, shortened: as §3
# Mus musculus [10] = assay: Antitumor activity against L1210 leukemia in mice (Percent increase in life span.) at the dose of 640 mg/kg; procedure, shortened: as §3
# Mus musculus [11] = assay: Antitumor activity against L1210 leukemia in mice (Percent increase in life span.) at the dose of 80 mg/kg; details: L1210, dose 80 mg/kg; procedure, shortened: as §3
# Mus musculus [12] = assay: Antitumor activity against L1210/ara-C leukemia in mice (Percent increase in life span.) at the dose of 160 mg/kg
# Procedure, shortened: (§4)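 Same protocol as the L1210 assay, but with 10^5 kinase-deficient L1210/ara-C cells inoculated ip into male B6D2F1J mice (groups of 5–9) on day 0. Treatment begins day 1, qd×5 or q4d(2,6). %ILS = (T/C − 1)×100 using median survival times of treated and control groups. Body weight recorded days 1 and 7.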
# Mus musculus [13] = assay: Antitumor activity against L1210 leukemia in mice (Average 7-day weight change (%)) at the dose of 160 mg/kg
# Procedure, shortened: (§5)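 Male B6D2F1J mice, groups of five to nine, inoculated ip with 10^5 L1210 cells on day 0. Drug treatment started day 1 on qd×5 or q4d(2,6) schedule. Vehicles: ara-C in sterile water; the n-butyl phosphate ester in 0.05 M pH 7.4 potassium phosphate buffer; others as suspensions in 0.4% Tween 80/0.5% low-density CMC/0.9% benzyl alcohol/0.9% saline. Mice weighed days 1 and 7; 7-day weight change given as g/mouse and %.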
# Mus musculus [14] = assay: Antitumor activity against L1210 leukemia in mice (Average 7-day weight change (%)) at the dose of 320 mg/kg; procedure, shortened: as §5
# Mus musculus [15] = assay: Antitumor activity against L1210/ara-C leukemia in mice (Percent increase in life span.) at the dose of 320 mg/kg; procedure, shortened: as §4
# Mus musculus [16] = assay: Antitumor activity against L1210/ara-C leukemia in mice (Percent increase in life span.) at the dose of 640 mg/kg; procedure, shortened: as §4
# Mus musculus [17] = assay: Antitumor activity against L1210/ara-C leukemia in mice (Percent increase in life span.) at the dose of 80 mg/kg; procedure, shortened: as §4
# Mus musculus [18] = assay: Antitumor activity against L1210 leukemia in mice (Average 7-day weight change) at the dose of 160 mg/kg; procedure, shortened: as §5
# Mus musculus [19] = assay: Antitumor activity against L1210 leukemia in mice (Average 7-day weight change) at the dose of 320 mg/kg; procedure, shortened: as §5
# Mus musculus [20] = assay: Antitumor activity against L1210 leukemia in mice (Average 7-day weight change (%)) at the dose of 640 mg/kg; procedure, shortened: as §5
# Mus musculus [21] = assay: Antitumor activity against L1210 leukemia in mice (Average 7-day weight change (%)) at the dose of 80 mg/kg; procedure, shortened: as §5
# Mus musculus [22] = assay: Antitumor activity against L1210/ara-C leukemia in mice (Average 7-day weight change) at the dose of 160 mg/kg
# Procedure, shortened: (§6)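 Male B6D2F1J mice (5–9 per group) were given 10^5 L1210/ara-C cells i.p. on day 0, with treatment from day 1 on qd×5 or q4d(2,6). Vehicles were sterile water, pH 7.4 0.05 M phosphate buffer, or a Tween 80/CMC/benzyl alcohol saline suspension. Weights were taken on days 1 and 7; change is expressed in g/mouse and as a percentage.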
# Mus musculus [23] = assay: Antitumor activity against L1210/ara-C leukemia in mice (Average 7-day weight change) at the dose of 320 mg/kg; procedure, shortened: as §6
# Mus musculus [24] = assay: Antitumor activity against L1210/ara-C leukemia in mice (Average 7-day weight change) at the dose of 640 mg/kg; procedure, shortened: as §2
# Mus musculus [25] = assay: Antitumor activity against L1210/ara-C leukemia in mice (Average 7-day weight change) at the dose of 80 mg/kg; procedure, shortened: as §2
# Mus musculus [26] = assay: Antitumor activity against L1210 leukemia in mice (Average 7-day weight change) at the dose of 640 mg/kg
# Procedure, shortened: (§7)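 Male B6D2F1J mice in groups of five to nine were inoculated i.p. with 10^5 L1210 cells on day 0. Dosing began on day 1 on a qd×5 or q4d(2,6) schedule. The vehicle was sterile water, pH 7.4 0.05 M potassium phosphate buffer, or a saline suspension with 0.4% Tween 80, 0.5% CMC and 0.9% benzyl alcohol. Mice were weighed on days 1 and 7; read-out is average weight change per mouse.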
# Mus musculus [27] = assay: Antitumor activity against L1210 leukemia in mice (Average 7-day weight change) at the dose of 80 mg/kg; procedure, shortened: as §7
# Mus musculus [28] = assay: Antitumor activity against L1210/ara-C leukemia in mice (Average 7-day weight change (%)) at the dose of 160 mg/kg; procedure, shortened: as §6
# Mus musculus [29] = assay: Antitumor activity against L1210/ara-C leukemia in mice (Average 7-day weight change (%)) at the dose of 320 mg/kg; procedure, shortened: as §6
# Mus musculus [30] = assay: Antitumor activity against L1210/ara-C leukemia in mice (Average 7-day weight change (%)) at the dose of 640 mg/kg; procedure, shortened: as §6
# Mus musculus [31] = assay: Antitumor activity against L1210/ara-C leukemia in mice (Average 7-day weight change (%)) at the dose of 80 mg/kg; procedure, shortened: as §6
# B16 = assay: Growth inhibition of B16 mouse melanoma cells in culture was determined; details: read-out: ID50 (the source's name)
# Procedure, shortened: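 B16 mouse melanoma monolayers in McCoy's 5A with 10% whole fetal calf serum, streptomycin and penicillin, 37 °C, 5% CO2. Drugs were dissolved in 0.05 M pH 7.4 potassium phosphate buffer or Me2SO and dosed at regularly spaced concentrations, generally 10^-7 to 10^-3 M. Cells were counted after 48 h; ID50 versus untreated controls was read from dose–response curves, triplicate.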
smiles,measurement,setting,value
CCCCOP(=O)(O)OC[C@H]1O[C@@H](n2ccc(N)nc2=O)[C@@H](O)[C@@H]1O,IC50,L1210,7.5 µM
same,Average weight,Mus musculus [1],23.6 g mouse-1
same,Average weight,Mus musculus [2],22.4 g mouse-1
same,Average weight,Mus musculus [3],22.8 g mouse-1
same,Average weight,Mus musculus [4],22 g mouse-1
same,Average weight,Mus musculus [5],22.2 g mouse-1
same,Average weight,Mus musculus [6],22.6 g mouse-1
same,Average weight,Mus musculus [7],23.4 g mouse-1
same,ILS at 160 mg/kg,Mus musculus [8],50%
same,ILS at 320 mg/kg,Mus musculus [9],87%
same,ILS at 640 mg/kg,Mus musculus [10],87%
same,ILS at 80 mg/kg,Mus musculus [11],37%
same,ILS at 160 mg/kg,Mus musculus [12],0%
same,Weight change,Mus musculus [13],4%
same,Weight change,Mus musculus [14],3%
same,ILS at 320 mg/kg,Mus musculus [15],0%
same,ILS at 640 mg/kg,Mus musculus [16],-13%
same,ILS at 80 mg/kg,Mus musculus [17],0%
same,Weight change,Mus musculus [18],1 g mouse-1
same,Weight change,Mus musculus [19],0.6 g mouse-1
same,Weight change,Mus musculus [20],1%
same,Weight change,Mus musculus [21],10%
same,Weight change,Mus musculus [22],3.6 g mouse-1
same,Weight change,Mus musculus [23],1 g mouse-1
same,Weight change,Mus musculus [24],0.2 g mouse-1
same,Weight change,Mus musculus [25],3 g mouse-1
same,Weight change,Mus musculus [26],0.2 g mouse-1
same,Weight change,Mus musculus [27],2.6 g mouse-1
same,Weight change,Mus musculus [28],16%
same,Weight change,Mus musculus [29],5%
same,Weight change,Mus musculus [30],0%
same,Weight change,Mus musculus [31],13%
same,IC50,B16,130 µM

# From ChEMBL document CHEMBL1122008, “Lipophilic 5'-(alkyl phosphate) esters of 1-beta-D-arabinofuranosylcytosine and its N4-acyl and 2,2'-anhydro-3'-O-acyl derivatives as potential prodrugs” (1982)
